Measurements published in ChEMBL document CHEMBL3098067, “Novel di-tertiary-butyl phenylhydrazones as dual cyclooxygenase-2/5-lipoxygenase inhibitors: synthesis, COX/LOX inhibition, molecular modeling, and insights into their cytotoxicities” (Bioorg Med Chem Lett, 2014).
Blank lines part the entries; values can stand above or below the compound they belong to. Activity calls are given as the source filed them. The calls are words filed in the database; no cut-off is given here.

Experiments:
[1] = Ratio of IC50 for COX-2 positive mouse APC10.1 cells overexpressing HAS-2 to IC50 for COX-2 positive mouse APC10.1 cells transfected with CD44v6shRNA overexpressing HAS-2; format: functional
[2] = Ratio of IC50 for COX-2 positive human HCA-7 cells to IC50 for COX-2 positive human HCA-7 cells transfected with CD44v6shRNA; format: functional
[3] = test system: HT-29; test: Ratio of IC50 for COX-2 positive human HT-29 cells to IC50 for COX-2 positive human HT-29 cells transfected with CD44v6shRNA; format: functional
[4] = test system: HCA-7; test: Inhibition of hyaluronan-induced CD44v6 in human HCA-7 cells transfected with Has2cDNA assessed as downregulation of 5-LOX protein expression at 5 uM after 24 hrs by Western blotting analysis; format: cell-based
Outline: (§1)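 HCA7 cells were transiently transfected with Has2 cDNA, grown 72 h, then treated for 24 h. Western blots were probed for CD44v6, COX-1, COX-2 and 5-LOX, with longer exposures used to show COX-2 and 5-LOX. The same blot was reprobed for β-tubulin as a loading control.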

[5] = test system: HCA-7; test: Inhibition of hyaluronan-induced CD44v6 in human HCA-7 cells transfected with Has2cDNA assessed as downregulation of COX-2 protein expression at 5 uM after 24 hrs by Western blotting analysis; format: cell-based; outline: as §1
[6] = test system: HCA-7; test: Inhibition of hyaluronan-induced CD44v6 in human HCA-7 cells transfected with Has2cDNA assessed as downregulation of COX-1 protein expression at 5 uM after 24 hrs by Western blotting analysis; format: cell-based; outline: as §1
[7] = Downregulation of hyaluronan-induced CD44v6 protein expression in human HCA-7 cells transfected with Has2cDNA at 5 uM after 24 hrs by Western blotting analysis; format: functional, cell-based; outline: as §1
[8] = Cytotoxicity against COX-2 positive mouse APC10.1 cells transfected with CD44v6shRNA overexpressing HAS-2 assessed as growth inhibition after 48 hrs by MTT assay; format: functional, cell-based
[9] = Cytotoxicity against COX-2 positive human HCA-7 cells transfected with CD44v6shRNA assessed as growth inhibition after 48 hrs by MTT assay; format: functional, cell-based; conditions: HCA-7, 48 h
[10] = test system: HT-29; test: Cytotoxicity against COX-2 positive human HT-29 cells transfected with CD44v6shRNA assessed as growth inhibition after 48 hrs by MTT assay; format: functional, cell-based; conditions: HT-29, 48 h
[11] = test system: SW480; test: Cytotoxicity against COX-2 negative human SW480 cells assessed as growth inhibition by CellTiter-96 AQueous assay; format: functional, cell-based
[12] = Cytotoxicity against COX-2 positive human HCA-7 cells assessed as growth inhibition by CellTiter-96 AQueous assay; format: functional, cell-based
[13] = Cytotoxicity against COX-2 positive mouse APC10.1 cells overexpressing HAS-2 assessed as growth inhibition by CellTiter-96 AQueous assay; format: functional, cell-based
[14] = test system: HT-29; test: Cytotoxicity against COX-2 positive human HT-29 cells assessed as growth inhibition by CellTiter-96 AQueous assay; format: functional, cell-based
[15] = biological target: T1, Polyunsaturated fatty acid 5-lipoxygenase (Homo sapiens, UniProt P09917); test: Inhibition of 5-LOX (unknown origin) by ELISA
T1 sequence (P09917 whole entry): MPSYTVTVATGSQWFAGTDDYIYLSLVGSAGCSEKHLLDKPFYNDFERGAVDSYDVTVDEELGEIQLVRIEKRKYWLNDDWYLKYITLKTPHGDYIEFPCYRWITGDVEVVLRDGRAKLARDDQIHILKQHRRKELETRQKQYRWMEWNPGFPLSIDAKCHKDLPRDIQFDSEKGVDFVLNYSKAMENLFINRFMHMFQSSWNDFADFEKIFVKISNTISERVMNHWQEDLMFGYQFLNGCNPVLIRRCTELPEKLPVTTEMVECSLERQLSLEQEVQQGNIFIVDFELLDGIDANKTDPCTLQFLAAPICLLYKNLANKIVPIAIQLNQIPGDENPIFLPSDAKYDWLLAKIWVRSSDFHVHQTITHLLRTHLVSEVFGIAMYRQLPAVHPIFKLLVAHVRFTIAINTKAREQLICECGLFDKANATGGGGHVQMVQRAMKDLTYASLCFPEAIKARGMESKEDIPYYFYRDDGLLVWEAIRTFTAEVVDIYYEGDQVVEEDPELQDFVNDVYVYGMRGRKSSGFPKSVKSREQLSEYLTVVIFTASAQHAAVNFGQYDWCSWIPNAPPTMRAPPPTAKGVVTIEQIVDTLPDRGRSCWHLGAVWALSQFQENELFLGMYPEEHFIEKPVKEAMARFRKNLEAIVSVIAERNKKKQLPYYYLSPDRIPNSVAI
Outline: (§2)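 Assays used enzyme immobilized in ELISA plates, with activity read by ELISA. IC50 values are given in µM.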

[16] = biological target: T2, Prostaglandin G/H synthase 2 (Homo sapiens, UniProt P35354); test: Inhibition of COX-2 (unknown origin) by ELISA
T2 sequence (P35354 whole entry): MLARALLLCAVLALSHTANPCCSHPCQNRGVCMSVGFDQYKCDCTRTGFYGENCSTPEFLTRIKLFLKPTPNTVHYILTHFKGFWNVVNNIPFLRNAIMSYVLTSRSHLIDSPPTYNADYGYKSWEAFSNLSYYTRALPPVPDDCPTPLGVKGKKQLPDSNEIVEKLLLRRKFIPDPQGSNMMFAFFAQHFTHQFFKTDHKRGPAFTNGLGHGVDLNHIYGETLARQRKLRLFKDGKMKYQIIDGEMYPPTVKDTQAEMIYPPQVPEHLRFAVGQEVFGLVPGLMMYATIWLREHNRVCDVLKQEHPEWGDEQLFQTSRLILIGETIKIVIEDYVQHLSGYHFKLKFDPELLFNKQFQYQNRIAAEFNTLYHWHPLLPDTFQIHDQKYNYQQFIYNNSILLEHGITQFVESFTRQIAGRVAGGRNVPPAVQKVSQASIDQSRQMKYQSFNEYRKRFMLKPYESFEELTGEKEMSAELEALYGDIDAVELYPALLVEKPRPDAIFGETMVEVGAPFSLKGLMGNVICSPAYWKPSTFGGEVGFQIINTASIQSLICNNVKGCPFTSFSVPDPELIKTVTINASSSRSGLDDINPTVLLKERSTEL

[17] = biological target: T3, Prostaglandin G/H synthase 1 (Ovis aries, UniProt P05979); test: Inhibition of ram seminal vesicle COX-1 assessed as conversion of arachidonic acid to PGH2; outline: as §2
T3 sequence (P05979 whole entry): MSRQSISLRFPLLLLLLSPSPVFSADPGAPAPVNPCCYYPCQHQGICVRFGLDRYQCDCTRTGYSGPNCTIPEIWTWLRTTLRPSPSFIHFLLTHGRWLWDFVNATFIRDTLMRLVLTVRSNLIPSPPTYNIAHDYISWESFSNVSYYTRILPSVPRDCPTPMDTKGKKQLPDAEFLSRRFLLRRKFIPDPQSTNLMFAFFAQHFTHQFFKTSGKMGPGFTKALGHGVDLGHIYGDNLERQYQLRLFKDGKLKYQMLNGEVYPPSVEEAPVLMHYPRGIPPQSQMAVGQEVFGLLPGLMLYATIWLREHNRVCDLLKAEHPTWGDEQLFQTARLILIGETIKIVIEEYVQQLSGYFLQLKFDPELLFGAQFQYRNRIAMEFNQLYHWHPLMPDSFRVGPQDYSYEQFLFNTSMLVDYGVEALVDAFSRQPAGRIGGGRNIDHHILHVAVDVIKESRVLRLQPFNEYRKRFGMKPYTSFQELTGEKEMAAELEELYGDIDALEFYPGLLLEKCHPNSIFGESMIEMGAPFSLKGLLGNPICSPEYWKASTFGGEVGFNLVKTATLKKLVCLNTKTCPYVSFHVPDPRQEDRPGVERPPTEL

[18] = test system: HCA-7; test: Cytotoxicity against human HCA-7 cells expressing COX-2, 5-LOX, CD44v6 assessed as growth inhibition after 24 hrs by MTT assay; format: functional, cell-based
Outline: (§3)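 HCA7 and HIEC6 cells were exposed to a range of test concentrations for 24 h. Cytotoxicity was read by MTT assay and expressed as percent growth inhibition, with untreated cells set to 0% inhibition.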

[19] = test system: HT-29; test: Downregulation of hyaluronan-induced CD44v6 m-RNA expression in human HT-29 cells transfected with Has2cDNA and CD44v6shRNA at 5 uM after 24 hrs by qRT-PCR analysis; format: functional, cell-based
Outline: (§4)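 HT29 cells were transiently transfected with Has2 cDNA alone, or with Has2 cDNA followed by CD44v6 shRNA. They were grown 72 h, then treated for 24 h. CD44v6 mRNA was quantified by qRT-PCR in three independent experiments, each with triplicate samples.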

[20] = test system: HT-29; test: Downregulation of hyaluronan-induced CD44v6 m-RNA expression in human HT-29 cells transfected with Has2cDNA at 5 uM after 24 hrs by qRT-PCR analysis; format: functional, cell-based; outline: as §4
[21] = Cytotoxicity against COX-2, LOX, CD44v6-deficient HIEC6 cells assessed as growth inhibition after 24 hrs by MTT assay; format: cell-based; conditions: human, hiec6, 24 h; outline: as §3
[22] = test system: HCA-7; test: Inhibition of hyaluronan-induced CD44v6 in human HCA-7 cells transfected with Has2cDNA assessed as downregulation of 5-LOX protein expression at 50 uM after 24 hrs by Western blotting analysis; format: cell-based; outline: as §1
[23] = test system: HCA-7; test: Inhibition of hyaluronan-induced CD44v6 in human HCA-7 cells transfected with Has2cDNA assessed as downregulation of COX-2 protein expression at 50 uM after 24 hrs by Western blotting analysis; format: cell-based; outline: as §1
[24] = test system: HCA-7; test: Inhibition of hyaluronan-induced CD44v6 in human HCA-7 cells transfected with Has2cDNA assessed as downregulation of COX-1 protein expression at 50 uM after 24 hrs by Western blotting analysis; format: cell-based; outline: as §1

Compound: CC(C)(C)c1cc(C=O)c(O)c(C(C)(C)C)c1
growth inhibition (GI) [18]: Active

Compound: Cc1ccc(-c2cc(C(F)(F)F)nn2-c2ccc(S(N)(=O)=O)cc2)cc1 [CELECOXIB]
Activity [4]: Active | Activity [5]: Active | Activity [6]: Active | IC50 [8]: 1.3 µM | IC50 [9]: 0.75 µM | IC50 [10]: 0.7 µM | IC50 [11]: 6.9 µM | IC50 [12]: 4.9 µM | IC50 [13]: 13.4 µM | IC50 [14]: 5.7 µM

Compound: CC1(C)Cc2c(-c3ccccc3)c(-c3ccc(Cl)cc3)c(CC(=O)O)n2C1 [LICOFELONE]
Activity [22]: Active | Activity [23]: Active | Activity [24]: Active | IC50 [8]: 23 µM | IC50 [9]: 18.5 µM | IC50 [10]: 21.1 µM | IC50 [11]: 68 µM | IC50 [12]: 60.9 µM | IC50 [13]: 70.6 µM | IC50 [14]: 67 µM | IC50 [17]: 0.8 µM

Compound: NNC(=O)c1ccccc1O
growth inhibition (GI) [18]: Active

Second part, led by results:

IC50 [15]: 6.25 µM | IC50 [16]: 7.11 µM | IC50 [17]: > 300 µM
Compound: CC(C)(C)c1cc(/C=N/NC(=O)c2ccncc2)c(O)c(C(C)(C)C)c1
Ratio IC50 [1]: 6.1 | Ratio IC50 [2]: 8.4 | Ratio IC50 [3]: 8 | Activity [4]: Active | Activity [5]: Active | Activity [6]: Active | Activity [7]: Active | IC50 [8]: 3 µM | IC50 [9]: 0.76 µM | IC50 [10]: 0.71 µM | IC50 [11]: 33.7 µM | IC50 [12]: 6.4 µM | IC50 [13]: 18.2 µM | IC50 [14]: 5.8 µM

IC50 [15]: 5.88 µM | IC50 [16]: 6.49 µM | IC50 [17]: 25.5 µM
Compound: CC(C)(C)c1cc(/C=N/NC(=O)c2ccccc2)c(O)c(C(C)(C)C)c1
Ratio IC50 [1]: 6.1 | Ratio IC50 [2]: 7.7 | Ratio IC50 [3]: 6.7 | Activity [4]: Active | Activity [5]: Active | Activity [6]: Active | Activity [7]: Active | IC50 [8]: 1.8 µM | IC50 [9]: 0.56 µM | IC50 [10]: 0.85 µM | IC50 [11]: 35.7 µM | IC50 [12]: 4.3 µM | IC50 [13]: 11.9 µM | IC50 [14]: 5.7 µM

IC50 [15]: 5.55 µM | IC50 [16]: 8.8 µM | IC50 [17]: > 300 µM
Compound: CC(C)(C)c1cc(/C=N/NC(=O)c2cccnc2)c(O)c(C(C)(C)C)c1
Ratio IC50 [1]: 7.2 | Ratio IC50 [2]: 14 | Ratio IC50 [3]: 12 | Activity [4]: Active | Activity [5]: Active | Activity [6]: Active | Activity [7]: Active | IC50 [8]: 1.9 µM | IC50 [9]: 0.26 µM | IC50 [10]: 0.35 µM | IC50 [11]: 37 µM | IC50 [12]: 3.5 µM | IC50 [13]: 13.8 µM | IC50 [14]: 4.3 µM

IC50 [15]: 8 µM | IC50 [16]: 5.13 µM | IC50 [17]: 44.6 µM
Compound: CC(C)(C)c1cc(/C=N/NC(=O)c2ccccc2O)c(O)c(C(C)(C)C)c1
Ratio IC50 [1]: 37.3 | Ratio IC50 [2]: 21 | Ratio IC50 [3]: 20 | Activity [4]: Active | Activity [5]: Active | Activity [6]: Active | Activity [19]: Active | Activity [20]: Active | Activity [7]: Active | Activity [21]: Non-toxic | growth inhibition (GI) [18]: Active | IC50 [8]: 0.15 µM | IC50 [9]: 0.078 µM | IC50 [10]: 0.09 µM | IC50 [11]: 15.5 µM | IC50 [12]: 1.6 µM | IC50 [13]: 5.6 µM | IC50 [14]: 1.8 µM
